Screening results deposited in PubChem BioAssay by several laboratories.
Only a selection was taken, and hits are over-represented in it overall.
NALP1 yeast inh = NALP1 inflammasome inhibitors in reconstituted yeast, colorimetric, S. cerevisiae, triplicate retest; inhibition, % at 10 µM; 0.61% of 280,000 active; S. cerevisiae NALP1/ASC/caspase-1 growth, X-gal OD620, 72 h; in the data active = inhibition mostly above about 24%, no sharp cut-off; inactive = mostly below about 32%
PolyA inh = polyadenylation inhibitors in yeast reporter cells, primary screen, luminescence, S. cerevisiae; S. cerevisiae SKY197-pL101 polyadenylation reporter, beta-gal luminescence; efflux-impaired pdr1/pdr3 knockout yeast; score 100 = 6 SD above DMSO; activity score, % at 12 µM; 0.02% of 300,000 active;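 active = lowest replicate activity score at least 50, where 100 means six control SD above control mean; inconclusive = lowest score under 50 but half or more replicates reach 50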;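 also: yeast exposed to compound for 9 h at 30 °C; higher score means more reporter readthrough which indicates perturbed polyadenylation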
Lmaj promast = Leishmania major promastigote growth inhibition, primary screen. 9% of 200,000 active. inhibition, % at 10 µM. Leishmania major promastigotes, resazurin fluorescence viability. AID 1063, 2008; in the data active = inhibition above about 50%;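 also: promastigotes grown with compound for 44 hours at 28 °C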
NALP3 yeast inh = NALP3 inflammasome inhibitors in reconstituted yeast, primary screen, luminescence, uHTS; Yeast reconstituted NLRP3/ASC/caspase-1, beta-gal luminescence, 24 h; inhibition, % at 10 µM; 0.39% of 330,000 active;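 active = inhibition of 50% or more; inactive = inhibition below 50%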;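 also: plate controls were induced DMSO wells for no effect and uninduced yeast grown without galactose for full effect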
Calb FLC = C. albicans growth inhibition with fluconazole, primary screen, CaCi-2 strain, Alamar Blue fluorescence. C. albicans CaCi-2 + fluconazole, 48 h. growth inhibition, % (no concentration beside the values). 0.57% of 300,000 active;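 active = growth inhibition above about 58% in most replicates, limit read from the data, passing the limit was not always enough; inconclusive = exactly half the replicates above a set limit; inactive = most replicates below a set limit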;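 also: all wells also contain fluconazole at 8 µg/ml as a sub-toxic cotreatment; 0% = median of DMSO wells and 100% = median of geldanamycin control wells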
T cruzi inh = inhibitors of intracellular T. cruzi growth, primary screen, luminescence, NIH3T3 host cells; T. cruzi beta-gal in NIH3T3, 90 h; inhibition, % (concentration not given with the values); 1.4% of 300,000 active;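 active = mean inhibition across valid replicates above about 55%, limit read from the data; inconclusive = mean below that limit but half or more replicates reach it; inactive = mean below it, under half of replicates reach it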;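 also: signal also drops with host cell toxicity which is not excluded here; 0% = plate median of DMSO wells and 100% = zero luminescence signal; higher percent means less beta-gal luminescence so fewer parasites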
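System – NIH/3T3 host cells with β-galactosidase reporter T. cruzi · Doses – single 50 nL compound addition per well in DMSO · Reagent – 5000 T. cruzi trypomastigotes/well · Medium – Low-serum DMEM with 2% FBS · Timing – ≥90 h infection period, 3 h prior cell attachment · Evaluation – parasite load inhibition, % · Technique – GalScreen luminescence, 60 min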
The depositor's hits bear a star; ? = inconclusive; . = not tested or not shown.

SMILES	NALP1 yeast inh	PolyA inh	Lmaj promast	NALP3 yeast inh	Calb FLC	T cruzi inh
Cc1cccc(-n2cc(-c3ccccc3)c3c(NN4CCOCC4)ncnc32)c1	16	6	63*	0	-1	14
c1ccc(-c2nnc(-c3ccccc3)nn2)cc1	.	-9	.	41	-26	-2
CCN(CC)c1ccc(NC(=O)COc2ccccc2C#N)cc1S(=O)(=O)Nc1ccc(OC)cc1	25	-10	99*	10	-5	31
NS(=O)(=O)c1ccc(NC(=O)CCCCC(=O)Nc2ccc(S(N)(=O)=O)cc2)cc1	26	9	.	-5	0	-9
COc1ccc2nc(NC(=O)c3cccc(S(=O)(=O)N4CCOCC4)c3)sc2c1	-8	-1	22	23	-2	-2
O=C(CCCC(=O)N(c1ccc2c(c1)OCCO2)C(C(=O)NC1CCCCC1)c1ccc(Cl)cc1)Nc1ccccn1 (stereo not given)	26	8	58*	2	14	8
Cn1c(C(=O)O)c(CC(=O)NCc2cccnc2)c2ccccc21	5	3	-5	9	2	-8
CCS(=O)(=O)n1nc(-c2ccco2)nc1N	-11	0	-8	6	0	-12
COc1cc(NC(=S)NCc2cccnc2)cc(OC)c1	13	-4	96*	7	-6	-8
CC(=O)c1cc(C)ccc1OC(=O)CCN1C(=O)C2C3c4ccccc4C(c4ccccc43)C2C1=O (stereo not given)	9	16	-6	0	-4	-16
CCOC(=O)C1(CCOc2ccccc2)CCN(CC=C(C)C)CC1	10	-4	.	16	7	-4
Cc1nc2c(oc3ccc(Cl)cc32)c(=O)[nH]1	.	-8	.	7	3	8
NNC(=O)c1cc(NS(=O)(=O)c2cccs2)cc(NS(=O)(=O)c2cccs2)c1	.	.	.	11	.	.
Cc1cccc(Cn2c(Cc3ccccc3)nc3ccccc32)c1	31	-28	92*	20	-15	2
COc1ccc(Cl)cc1Nc1nc(-c2sc(NC(=O)C(C)(C)C)nc2C)cs1	-34	-12	96*	4	1	14
CC12CC(NC(=O)N1c1ccc(C(=O)N3CCN(c4ccccn4)CC3)cc1)c1ccccc1O2 (stereo not given)	16	.	-7	.	.	.
Cc1onc(-c2c(Cl)cccc2Cl)c1C(=O)N1CCc2ccccc2C1	17	13	95*	29	-6	23
Cc1cc2nc(-c3ccc(SCC(=O)N4CCOCC4)nc3)[nH]c2cc1C	10	-3	60*	5	?	-10
O=C(Cn1nnc(-c2ccc(Cl)cc2)n1)NCC1CCCCC1	23	-4	-9	10	-29	-9
Cc1oc2c(O)c(O)ccc2c(=O)c1-c1cnn(-c2ccccc2)c1	-8	-2	34	-1	-5	-21
CCC(=O)NC(c1ccc(OC)cc1)c1c(O)ccc2ccccc12 (stereo not given)	27	-12	99*	-1	-1	-72
Cc1ccc(Oc2cc(NC(=O)CCCn3nc([N+](=O)[O-])cc3C)cc([N+](=O)[O-])c2)cc1	9	3	95*	4	17	28
CCN(CC)CCSc1nc2ccccc2c(=S)n1-c1ccccc1	-2	-10	82*	19	7	64*
COc1ccc(N(CC(=O)NCCC(C)C)C(=O)c2snc(C(=O)NC3CCCCC3)c2N)c(OC)c1	2	11	.	12	12	17
O=C(c1ccco1)N1CCN(C(=O)c2cnn(-c3ccc(Cl)cc3)c2C2CCNCC2)CC1	0	10	.	12	-9	-21
O=C(Nc1nc2ccccc2n1CCN1CCOCC1)c1ccc(Cn2cc([N+](=O)[O-])cn2)o1	16	3	.	7	24	-11
